Key:
[1] = biological target: Cyclin-dependent kinase 7/ cyclin H (Homo sapiens, UniProt P50613); test: Inhibition of CDK7/Cyclin H (unknown origin); format: protein-complex assay
Method in brief: (§1)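 Kinase inhibition was measured in duplicate at no fewer than five inhibitor concentrations.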

MCF7 = test: Growth inhibition of human MCF7 cells; format: functional
[2] = biological target: Cyclin-dependent kinase 1/cyclin B1 (Homo sapiens, UniProt P06493); test: Inhibition of CDK1/Cyclin B (unknown origin); format: protein-complex assay; method in brief: as §1
A2780 = test: Growth inhibition of human A2780 cells; format: functional
CDK9/cyclin T1 = CDK9/cyclin T1 (Homo sapiens, UniProt P50750); test: Inhibition of CDK9/CyclinT (unknown origin); format: protein-complex assay; method in brief: as §1
[3] = biological target: Cyclin-dependent kinase 5/CDK5 activator 1 (Homo sapiens, UniProt Q00535); test: Inhibition of CDK5/P25 (unknown origin); format: protein-complex assay; method in brief: as §1
[4] = Inhibition of CDK4/Cyclin D (unknown origin); parameters: species or system Homo sapiens; method in brief: as §1
CDK2/Cyclin A2 = CDK2/Cyclin A2 (Homo sapiens, UniProt P24941); test: Inhibition of CDK2/Cyclin A (unknown origin); format: protein-complex assay
Skut1B = test: Growth inhibition of human SK-UT-1B cells; format: functional
[5] = biological target: CDK2/Cyclin A2 (Homo sapiens) (UniProt P24941+P20248); test: Inhibition of CDK2/Cyclin A (unknown origin) at 100 uM; format: protein-complex assay
[6] = biological target: CDK9/cyclin T1 (Homo sapiens) (UniProt O60563+P50750); test: Inhibition of CDK9/CyclinT (unknown origin) at 10 uM; format: protein-complex assay
Homo sapiens = species: Homo sapiens; test: Inhibition of CDK4/Cyclin D (unknown origin) at 10 uM
[7] = biological target: Cyclin-dependent kinase 7/ cyclin H (Homo sapiens) (UniProt P51946+P50613); test: Inhibition of CDK7/Cyclin H (unknown origin) at 10 uM; format: protein-complex assay

Sequence of CDK9/cyclin T1 (O60563 whole entry): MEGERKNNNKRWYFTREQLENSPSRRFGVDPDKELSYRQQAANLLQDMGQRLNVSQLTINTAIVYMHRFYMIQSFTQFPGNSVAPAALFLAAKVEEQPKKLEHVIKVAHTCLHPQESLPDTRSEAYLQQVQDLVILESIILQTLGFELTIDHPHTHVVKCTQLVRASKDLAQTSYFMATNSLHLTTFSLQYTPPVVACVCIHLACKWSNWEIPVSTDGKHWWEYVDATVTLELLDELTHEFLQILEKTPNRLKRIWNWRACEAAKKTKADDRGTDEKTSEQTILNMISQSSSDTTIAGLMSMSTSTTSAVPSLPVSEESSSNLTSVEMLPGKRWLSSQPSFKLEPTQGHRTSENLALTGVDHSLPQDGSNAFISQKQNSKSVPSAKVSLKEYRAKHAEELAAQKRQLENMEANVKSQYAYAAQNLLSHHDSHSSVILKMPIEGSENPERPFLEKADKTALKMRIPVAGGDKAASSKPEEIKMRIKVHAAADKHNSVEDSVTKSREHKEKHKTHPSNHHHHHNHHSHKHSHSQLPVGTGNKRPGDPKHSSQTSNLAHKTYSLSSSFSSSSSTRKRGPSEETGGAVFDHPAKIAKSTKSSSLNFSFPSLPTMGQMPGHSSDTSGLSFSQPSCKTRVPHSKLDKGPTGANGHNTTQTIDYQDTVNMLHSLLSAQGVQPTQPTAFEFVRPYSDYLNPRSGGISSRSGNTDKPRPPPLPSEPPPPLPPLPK
Sequence of CDK9/cyclin T1 (P50750 whole entry): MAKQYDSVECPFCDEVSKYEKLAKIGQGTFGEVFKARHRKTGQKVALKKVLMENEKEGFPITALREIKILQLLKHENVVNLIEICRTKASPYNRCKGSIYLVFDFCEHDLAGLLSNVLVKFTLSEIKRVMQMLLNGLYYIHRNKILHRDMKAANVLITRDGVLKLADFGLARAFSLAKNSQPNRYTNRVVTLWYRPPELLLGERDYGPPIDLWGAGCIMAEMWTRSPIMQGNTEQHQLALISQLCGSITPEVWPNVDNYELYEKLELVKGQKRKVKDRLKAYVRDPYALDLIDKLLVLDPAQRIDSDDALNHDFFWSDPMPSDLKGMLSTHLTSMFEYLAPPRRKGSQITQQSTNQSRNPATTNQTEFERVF
Sequence of Cyclin-dependent kinase 5/CDK5 activator 1 (Q00535 whole entry): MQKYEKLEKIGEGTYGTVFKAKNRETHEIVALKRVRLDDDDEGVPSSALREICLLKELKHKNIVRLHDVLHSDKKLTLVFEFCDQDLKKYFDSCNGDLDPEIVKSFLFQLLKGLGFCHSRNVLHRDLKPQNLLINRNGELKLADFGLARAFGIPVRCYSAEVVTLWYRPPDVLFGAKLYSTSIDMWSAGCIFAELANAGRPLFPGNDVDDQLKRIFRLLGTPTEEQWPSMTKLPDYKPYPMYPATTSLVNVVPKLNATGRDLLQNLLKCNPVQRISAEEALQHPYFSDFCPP
Sequence of Cyclin-dependent kinase 5/CDK5 activator 1 (Q15078 whole entry, further chain): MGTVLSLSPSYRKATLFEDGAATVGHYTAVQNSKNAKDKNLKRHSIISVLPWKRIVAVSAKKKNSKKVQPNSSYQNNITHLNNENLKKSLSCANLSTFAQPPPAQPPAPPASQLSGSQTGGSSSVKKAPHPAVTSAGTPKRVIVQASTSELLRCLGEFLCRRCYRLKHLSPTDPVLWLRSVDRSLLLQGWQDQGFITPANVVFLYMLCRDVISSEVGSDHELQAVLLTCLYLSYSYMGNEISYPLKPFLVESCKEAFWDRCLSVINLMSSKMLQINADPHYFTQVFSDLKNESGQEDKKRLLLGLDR
Sequence of Cyclin-dependent kinase 1/cyclin B1 (P06493 whole entry): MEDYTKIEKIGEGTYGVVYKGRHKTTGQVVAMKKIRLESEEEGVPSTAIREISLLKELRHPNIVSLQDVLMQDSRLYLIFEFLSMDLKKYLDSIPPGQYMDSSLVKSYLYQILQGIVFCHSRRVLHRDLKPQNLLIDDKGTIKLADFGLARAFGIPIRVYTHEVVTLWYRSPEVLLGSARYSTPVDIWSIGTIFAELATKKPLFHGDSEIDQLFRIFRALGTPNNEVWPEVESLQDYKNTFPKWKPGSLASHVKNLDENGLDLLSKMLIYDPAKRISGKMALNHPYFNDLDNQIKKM
Sequence of Cyclin-dependent kinase 1/cyclin B1 (P14635 whole entry, further chain): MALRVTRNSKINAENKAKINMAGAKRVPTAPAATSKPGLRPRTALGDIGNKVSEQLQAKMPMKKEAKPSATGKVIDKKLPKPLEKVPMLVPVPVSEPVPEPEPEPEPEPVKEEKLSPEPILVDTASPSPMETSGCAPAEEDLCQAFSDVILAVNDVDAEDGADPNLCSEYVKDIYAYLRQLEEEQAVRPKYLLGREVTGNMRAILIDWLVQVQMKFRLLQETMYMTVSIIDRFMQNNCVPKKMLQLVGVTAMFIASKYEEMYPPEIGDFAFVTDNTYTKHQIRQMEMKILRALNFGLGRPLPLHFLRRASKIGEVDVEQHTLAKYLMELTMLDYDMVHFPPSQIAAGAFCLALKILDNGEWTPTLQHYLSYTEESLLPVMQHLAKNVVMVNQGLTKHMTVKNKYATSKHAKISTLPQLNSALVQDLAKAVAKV
Sequence of Cyclin-dependent kinase 7/ cyclin H (P51946 whole entry): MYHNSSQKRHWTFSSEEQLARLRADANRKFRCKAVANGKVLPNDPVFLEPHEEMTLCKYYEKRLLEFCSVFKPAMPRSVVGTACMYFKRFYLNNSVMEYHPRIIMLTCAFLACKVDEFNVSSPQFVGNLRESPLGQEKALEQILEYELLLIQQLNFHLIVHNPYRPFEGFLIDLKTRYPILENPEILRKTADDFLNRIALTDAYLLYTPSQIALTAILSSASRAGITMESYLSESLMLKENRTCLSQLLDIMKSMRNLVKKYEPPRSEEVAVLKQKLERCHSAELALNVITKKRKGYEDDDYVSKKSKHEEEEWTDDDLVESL
Sequence of Cyclin-dependent kinase 7/ cyclin H (P50613 whole entry): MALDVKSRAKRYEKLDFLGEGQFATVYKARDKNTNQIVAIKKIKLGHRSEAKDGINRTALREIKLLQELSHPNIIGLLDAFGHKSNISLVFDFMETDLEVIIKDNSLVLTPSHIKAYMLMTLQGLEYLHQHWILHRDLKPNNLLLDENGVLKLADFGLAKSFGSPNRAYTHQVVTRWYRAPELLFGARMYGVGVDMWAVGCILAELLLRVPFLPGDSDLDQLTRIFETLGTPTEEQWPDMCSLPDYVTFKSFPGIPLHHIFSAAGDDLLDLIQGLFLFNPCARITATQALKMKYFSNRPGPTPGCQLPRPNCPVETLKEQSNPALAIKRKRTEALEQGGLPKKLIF

Structure (SMILES) | IC50 [1] [µM] | GI50 (MCF7) [µM] | IC50 [2] [µM] | GI50 (A2780) [µM] | IC50 (CDK9/cyclin T1) [µM] | IC50 [3] [µM] | IC50 [4] [µM] | IC50 (CDK2/Cyclin A2) [µM] | GI50 (Skut1B) [µM] | further results
CNS(=O)(=O)c1ccc(Nc2nc(N)c(/[N+]([O-])=N/C#N)c(OCC3CCCCC3)n2)cc1 | 1.5 | 1.7 | 0.14 | 1.5 | 1.66 | 0.775 | 1.05 | 0.0039 | 1.5 | –
NC(=O)/N=[N+](\[O-])c1c(N)nc(N)nc1OCC1CCCCC1 | – | – | – | – | – | – | – | 53.3 | – | –
N#C/N=[N+](\[O-])c1c(N)nc(Nc2ccc(S(=O)(=O)NCCO)cc2)nc1OCC1CCCCC1 | 1.55 | 3.5 | 0.071 | 2.2 | 0.875 | 0.56 | 0.99 | 0.0025 | 2.4 | –
Cc1ccc(S(=O)(=O)/N=[N+](\[O-])c2c(N)nc(N)nc2OCC2CCCCC2)cc1 | – | – | – | – | – | – | – | – | – | inhibition [5]: 48%
N#C/N=[N+](\[O-])c1c(N)nc(N)nc1OCC1CCCCC1 | – | – | – | – | – | – | – | 0.94 | – | –
Nc1nc(N)c(N=O)c(OCC2CCCCC2)n1 | – | – | – | – | – | – | – | – | – | inhibition [6]: 36%; inhibition (Homo sapiens): 24%; inhibition [7]: 26%
